Tests used:
[1] = target: T1, Broad substrate specificity ATP-binding cassette transporter ABCG2 (Homo sapiens, UniProt Q9UNQ0); assay: Modulation of ABCG2 (unknown origin) expressed in High Five insect cell vesicle membrane assessed as stimulation of ATPase activity after 20 mins by colorimetric assay
T1 sequence (Q9UNQ0 whole entry): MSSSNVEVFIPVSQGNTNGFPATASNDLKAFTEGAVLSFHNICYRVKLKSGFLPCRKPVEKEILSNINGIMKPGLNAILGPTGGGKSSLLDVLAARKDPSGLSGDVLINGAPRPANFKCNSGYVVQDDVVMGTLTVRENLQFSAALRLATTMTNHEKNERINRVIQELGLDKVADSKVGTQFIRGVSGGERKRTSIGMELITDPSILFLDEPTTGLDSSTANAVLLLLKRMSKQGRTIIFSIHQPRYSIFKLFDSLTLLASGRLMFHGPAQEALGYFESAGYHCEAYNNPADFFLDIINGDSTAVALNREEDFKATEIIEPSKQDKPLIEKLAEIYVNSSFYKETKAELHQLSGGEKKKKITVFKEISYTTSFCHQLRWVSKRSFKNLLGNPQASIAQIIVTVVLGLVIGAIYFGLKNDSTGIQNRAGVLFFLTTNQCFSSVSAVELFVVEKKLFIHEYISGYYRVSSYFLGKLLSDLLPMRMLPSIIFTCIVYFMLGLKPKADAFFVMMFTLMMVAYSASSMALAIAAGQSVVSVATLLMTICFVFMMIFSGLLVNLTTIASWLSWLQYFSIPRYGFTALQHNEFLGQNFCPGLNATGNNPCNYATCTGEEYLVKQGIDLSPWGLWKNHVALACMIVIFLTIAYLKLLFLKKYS
Procedure, shortened: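 Membrane vesicles from ABCG2-expressing High Five cells were incubated with LCA (0–390 μM) at 37 °C for 20 min in 50 mM MES-Tris pH 6.8 with ouabain, DTT, NaN3, EGTA and KCl, ±0.3 mM vanadate. Liberated Pi was read by molybdate/ascorbate colorimetry at 880 nm. Vi-sensitive activity = activity minus activity with vanadate; mean ± SD of three experiments.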

[2] = tested on: HEK293; assay: Induction of Calcein-AM accumulation in HEK293 cells at 20 uM incubated for 10 mins by FACScan flow cytometry; type: cell-based; details: human, hek293, 10 min
Procedure, shortened: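 Parental HEK293 cells (3 × 10^5) were resuspended in IMDM with 5% FCS and given calcein-AM with or without 20 μM modulator for 10 min. Intracellular calcein (ex 485/em 535 nm) was measured by flow cytometry; at least three independent experiments.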

[3] = target: Multidrug resistance-associated protein 1 (Homo sapiens, UniProt P33527); assay: Modulation of human ABCC1 expressed in HEK293/MRP1 cells assessed as increase in intracellular calcein-AM accumulation at 20 uM incubated for 10 mins by FACScan flow cytometry; type: cell-based
Procedure, shortened: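 Cells held drug-free 7 days. 3 × 10^5 cells in IMDM with 5% FCS were loaded with calcein-AM for 10 min, with or without 20 μM LCA. Reference inhibitors were tariquidar 3 μM (ABCB1) and MK-571 25 μM (ABCC1). Calcein fluorescence (ex 485/em 535 nm) was read by flow cytometry; at least three independent experiments.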

[4] = Cytotoxicity against human NCI-H460/MX20 cells harboring ABCG2 after 72 hrs by MTT assay; type: functional, cell-based; details: NCI-H460/MX20, 72 h
Procedure, shortened: (§1)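 Cells seeded at 5000/well, allowed 24 h, then exposed to a concentration series for 72 h at 37 °C in DMSO vehicle (up to 0.5% v/v). HEK293 lines were read with CCK-8 and cancer lines with MTT. IC50 was taken from fitted dose-response curves over at least three independent experiments. Lines were kept drug-free for 7 days before assay.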

[5] = tested on: HEK293; assay: Cytotoxicity against HEK293 cells after 72 hrs by CCK8 assay; type: cell-based; details: Homo sapiens, HEK293, 72 h; procedure, shortened: as §1
[6] = tested on: S1; assay: Cytotoxicity against human S1 cells after 72 hrs by MTT assay; type: functional, cell-based; details: S1, 72 h; procedure, shortened: as §1
[7] = tested on: NCI-H460; assay: Effect on topotecan-induced cytotoxicity against human H460 cells assessed as fold change in topotecan IC50 at 2 uM after 72 hrs by MTT assay relative to topotecan IC50; type: functional
Procedure, shortened: (§2)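 Parental S1 colon and H460 lung cancer cells were exposed for 72 h to a mitoxantrone or topotecan concentration series, with or without modulator at 0.5–3.0 μM, and read by MTT. Fold-reversal is IC50 without modulator divided by IC50 with modulator, taken from dose-response curves of three independent experiments.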

[8] = target: T1, Broad substrate specificity ATP-binding cassette transporter ABCG2; assay: Reversal of ABCG2 (unknown origin)-mediated multidrug resistance in human S1-M1-80 cells assessed as fold-change in topotecan IC50 at 1 uM after 72 hrs by MTT assay relative to topotecan IC50; type: cell-based; details: s1-m1-80, 72 h
Procedure, shortened: (§3)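 MTT readout in S1-M1-80 colon cancer cells (mitoxantrone-selected, held in 80 μM mitoxantrone, then drug-free 7 days before assay). Cells were seeded at 5000/well for 24 h, then given increasing mitoxantrone or topotecan with DMSO or non-toxic modulator for 72 h at 37 °C. IC50 came from fitted dose-response curves (at least three independent experiments). Fold-reversal = IC50 without modulator ÷ IC50 with modulator.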

[9] = tested on: S1; assay: Effect on topotecan-induced cytotoxicity against human S1 cells assessed as fold change in topotecan IC50 at 3 uM after 72 hrs by MTT assay relative to topotecan IC50; type: functional; procedure, shortened: as §2
[10] = tested on: S1; assay: Effect on topotecan-induced cytotoxicity against human S1 cells assessed as fold change in topotecan IC50 at 2 uM after 72 hrs by MTT assay relative to topotecan IC50; type: functional; procedure, shortened: as §2
[11] = target: T1, Broad substrate specificity ATP-binding cassette transporter ABCG2; assay: Reversal of ABCG2 (unknown origin)-mediated multidrug resistance in human S1-M1-80 cells assessed as fold-change in mitoxantrone IC50 at 3 uM after 72 hrs by MTT assay relative to mitoxantrone IC50; type: cell-based; details: s1-m1-80, 72 h; procedure, shortened: as §3
[12] = tested on: S1; assay: Effect on mitoxantrone-induced cytotoxicity against human S1 cells assessed as fold change in mitoxantrone IC50 at 0.5 uM after 72 hrs by MTT assay relative to mitoxantrone IC50; type: functional; procedure, shortened: as §2
[13] = tested on: HEK293; assay: Effect on mitoxantrone-induced cytotoxicity against HEK293 cells assessed as fold change in mitoxantrone IC50 at 1 uM after 72 hrs by CCK8 assay relative to mitoxantrone IC50; type: cell-based; details: human, hek293, 72 h
Procedure, shortened: (§4)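 Reversal assay in parental pcDNA-HEK293 and transfected HEK293 lines (ABCB1 for colchicine, ABCC1 for etoposide, ABCG2 for mitoxantrone/topotecan). Substrate drug series was given with or without nontoxic modulator (0.5, 1.0, 2.0 or 3.0 μM) for 72 h, with a CCK-8 read-out. Fold-reversal is substrate IC50 without modulator divided by IC50 with modulator. Three independent experiments.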

[14] = tested on: HEK293; assay: Effect on etoposide-induced cytotoxicity against HEK293 cells assessed as fold change in etoposide IC50 at 2 uM after 72 hrs by CCK8 assay relative to etoposide IC50; type: cell-based; details: human, hek293, 72 h; procedure, shortened: as §4
[15] = tested on: HEK293; assay: Effect on etoposide-induced cytotoxicity against HEK293 cells assessed as fold change in etoposide IC50 at 1 uM after 72 hrs by CCK8 assay relative to etoposide IC50; type: cell-based; details: human, hek293, 72 h; procedure, shortened: as §4
[16] = tested on: HEK293; assay: Effect on etoposide-induced cytotoxicity against HEK293 cells assessed as fold change in etoposide IC50 at 0.5 uM after 72 hrs by CCK8 assay relative to etoposide IC50; type: cell-based; details: human, hek293, 72 h; procedure, shortened: as §4

Sequence of Multidrug resistance-associated protein 1 (P33527 whole entry): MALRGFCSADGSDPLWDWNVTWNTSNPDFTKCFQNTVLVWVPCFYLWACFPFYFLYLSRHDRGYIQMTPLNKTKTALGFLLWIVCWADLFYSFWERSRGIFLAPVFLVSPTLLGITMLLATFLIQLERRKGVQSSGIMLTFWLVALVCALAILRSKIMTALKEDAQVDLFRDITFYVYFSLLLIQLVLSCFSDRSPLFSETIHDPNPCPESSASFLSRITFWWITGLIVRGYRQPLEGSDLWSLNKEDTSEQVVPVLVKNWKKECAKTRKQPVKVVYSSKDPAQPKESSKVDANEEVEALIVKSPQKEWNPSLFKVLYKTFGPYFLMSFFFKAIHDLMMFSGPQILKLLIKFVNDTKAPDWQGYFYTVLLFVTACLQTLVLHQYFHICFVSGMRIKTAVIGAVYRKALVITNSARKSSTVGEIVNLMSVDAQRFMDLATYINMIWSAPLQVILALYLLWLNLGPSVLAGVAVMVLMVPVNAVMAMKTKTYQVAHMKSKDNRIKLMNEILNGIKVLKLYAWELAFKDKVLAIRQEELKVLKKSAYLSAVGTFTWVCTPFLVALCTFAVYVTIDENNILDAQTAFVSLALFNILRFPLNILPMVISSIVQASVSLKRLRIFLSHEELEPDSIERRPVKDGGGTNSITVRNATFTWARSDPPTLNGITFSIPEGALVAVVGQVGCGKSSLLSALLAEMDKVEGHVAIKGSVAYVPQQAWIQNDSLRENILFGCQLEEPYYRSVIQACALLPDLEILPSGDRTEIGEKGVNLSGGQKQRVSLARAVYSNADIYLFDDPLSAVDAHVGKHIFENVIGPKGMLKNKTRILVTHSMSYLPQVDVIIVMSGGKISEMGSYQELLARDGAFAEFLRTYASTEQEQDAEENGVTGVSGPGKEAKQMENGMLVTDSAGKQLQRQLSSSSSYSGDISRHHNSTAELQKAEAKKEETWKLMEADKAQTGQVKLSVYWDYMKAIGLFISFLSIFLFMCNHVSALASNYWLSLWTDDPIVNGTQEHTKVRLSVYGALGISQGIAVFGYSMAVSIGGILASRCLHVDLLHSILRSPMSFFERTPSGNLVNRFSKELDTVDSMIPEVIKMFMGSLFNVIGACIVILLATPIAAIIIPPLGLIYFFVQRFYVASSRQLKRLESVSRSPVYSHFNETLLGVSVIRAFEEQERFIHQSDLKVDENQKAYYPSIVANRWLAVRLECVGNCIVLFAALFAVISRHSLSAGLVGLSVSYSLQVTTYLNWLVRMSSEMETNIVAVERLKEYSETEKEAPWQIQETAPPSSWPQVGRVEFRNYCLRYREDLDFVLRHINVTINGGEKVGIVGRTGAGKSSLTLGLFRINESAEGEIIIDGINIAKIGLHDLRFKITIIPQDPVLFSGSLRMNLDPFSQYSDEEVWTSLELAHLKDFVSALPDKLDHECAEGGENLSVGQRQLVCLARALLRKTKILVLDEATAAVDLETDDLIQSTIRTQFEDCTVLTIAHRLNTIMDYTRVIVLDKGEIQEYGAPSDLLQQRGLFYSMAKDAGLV

EC50 [1]: 14 µM
Activity ([1]; human, 20 min): Dose-dependent effect
Activity [3]: Not Active
fold change (FC) [8]: 16.6
Compound: C=CC(C)(C)c1cc(/C=C/C(=O)c2ccc(O)cc2)c(OC)cc1O [LICOAGROCHACONE A]
Activity [2]: Non-Toxic
IC50 [4]: 10 to 50 µM
IC50 [5]: 10 to 50 µM
IC50 [6]: 10 to 50 µM
fold change (FC) [7]: 1.7
fold change (FC) [9]: 0.9
fold change (FC) [10]: 0.9
fold change (FC) [11]: 48.1
fold change (FC) [12]: 1.1
fold change (FC) [13]: 1
fold change (FC) [14]: 0.7
fold change (FC) [15]: 0.7
fold change (FC) [16]: 0.7
